From ChEMBL document CHEMBL3621119, “Synthesis and Biological Evaluation of Manassantin Analogues for Hypoxia-Inducible Factor 1α Inhibition” (J Med Chem, 2015)
The source made the active and inactive calls. No cut-off for these calls is given here.

Tests used:
[1] = target: T1, Hypoxia inducible factors; HIF-1-alpha, HIF-2-alpha (Homo sapiens, UniProt Q16665+Q99814); experiment: Inhibition of HIF1 in human HEK293T cells transfected with pGL3-5HRE-VEGF and pRL-SV40 after 24 hrs by dual luciferase reporter assay relative to normoxic condition; format: cell-based; design: concentration or dose not given beside the values; settings: HEK-293T, concentration not given here
[2] = target: T1, Hypoxia inducible factors; HIF-1-alpha, HIF-2-alpha; experiment: Inhibition of HIF1 in human HEK293T cells transfected with pGL3-5HRE-VEGF and pRL-SV40 after 24 hrs by dual luciferase reporter assay; format: cell-based; settings: hek-293t
Procedure, shortened: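 HEK-293T cells seeded at 5×10^3/well, attached 24 h, then co-transfected with pGL3-5HRE-VEGF firefly luciferase reporter (five HRE copies from human VEGF promoter) and pRL-SV40 Renilla plasmid. Serially diluted compounds applied under 1% O2 for 24 h post-transfection. Dual-Glo read-out, firefly then Renilla luminescence, each after 10 min; firefly normalized to Renilla (RLU). Three independent experiments, mean ± SD.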

[3] = Cytotoxicity against human HEK293T cells assessed as survival rate at 10 uM after 24 hrs by MTT assay; format: cell-based, HEK-293T; settings: read-out: Survival
Procedure, shortened: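 HEK-293T cells seeded at 1×10^4 cells/well and grown 24 h, then exposed under hypoxia for 24 h to serially diluted compounds (0.005–10 μM). MTT added and incubated 4 h at 37 °C. Formazan dissolved in DMSO, absorbance read at 540 nm. Survival expressed as % of cells. Three independent experiments.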

[4] = target: Hypoxia-inducible factor 1-alpha (Homo sapiens) (UniProt Q16665); experiment: Inhibition of HIF-1 alpha in human HEK293T cells under hypoxic condition at 1 uM after 24 hrs by Western blot analysis; format: cell-based; settings: HEK-293T
Chain of Hypoxia-inducible factor 1-alpha (Homo sapiens) (Q16665 whole entry, looked up): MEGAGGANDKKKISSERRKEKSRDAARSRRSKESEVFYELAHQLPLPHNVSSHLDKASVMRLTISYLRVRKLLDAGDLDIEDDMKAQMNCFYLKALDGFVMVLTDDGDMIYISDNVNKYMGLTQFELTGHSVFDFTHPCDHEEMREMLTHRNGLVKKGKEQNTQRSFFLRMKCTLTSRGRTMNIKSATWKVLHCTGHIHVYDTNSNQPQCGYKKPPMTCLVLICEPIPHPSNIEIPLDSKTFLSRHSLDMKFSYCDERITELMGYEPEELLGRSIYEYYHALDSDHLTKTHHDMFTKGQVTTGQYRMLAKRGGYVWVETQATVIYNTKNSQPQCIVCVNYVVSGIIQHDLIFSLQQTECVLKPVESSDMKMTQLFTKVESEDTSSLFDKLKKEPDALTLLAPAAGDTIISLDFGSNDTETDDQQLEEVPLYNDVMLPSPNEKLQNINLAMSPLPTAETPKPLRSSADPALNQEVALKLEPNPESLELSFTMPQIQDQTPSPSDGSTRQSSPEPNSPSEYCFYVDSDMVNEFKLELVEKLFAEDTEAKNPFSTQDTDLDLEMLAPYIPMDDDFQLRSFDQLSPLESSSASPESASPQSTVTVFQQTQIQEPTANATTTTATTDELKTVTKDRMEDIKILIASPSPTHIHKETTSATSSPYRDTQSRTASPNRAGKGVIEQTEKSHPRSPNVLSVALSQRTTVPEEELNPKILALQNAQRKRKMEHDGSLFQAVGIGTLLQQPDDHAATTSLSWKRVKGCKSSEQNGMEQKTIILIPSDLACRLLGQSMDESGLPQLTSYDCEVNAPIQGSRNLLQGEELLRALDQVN
Procedure, shortened: (§1)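 HEK-293T cells held under hypoxia (1% O2) or normoxia for 24 h with or without 1 μM compound. Total protein lysates run on SDS-PAGE, transferred to nitrocellulose, blocked in 5% skim milk/TBS-0.1% Tween-20. Probed overnight at 4 °C with primary antibodies (HIF-1α, HIF-1β, Cdk6), then HRP secondary. Chemiluminescent detection, β-actin as loading control.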

[5] = target: Hypoxia-inducible factor 1-alpha (Homo sapiens) (UniProt Q16665); experiment: Inhibition of HIF1alpha in human HEK293T cells assessed as decrease of Cdk6 expression under hypoxic condition at 1 uM after 24 hrs by Western blot analysis; format: cell-based; settings: HEK-293T; procedure, shortened: as §1
[6] = target: Hypoxia-inducible factor 1-alpha (Homo sapiens) (UniProt Q16665); experiment: Inhibition of HIF1alpha in human HEK293T cells assessed as decrease of VEGF mRNA expression under hypoxic condition at 1 uM after 24 hrs by RT-PCR analysis; format: cell-based; settings: HEK-293T
Procedure, shortened: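 HEK-293T cells given 1 μM compound under hypoxia for 24 h, with a normoxic control. VEGF mRNA measured by real-time PCR on 10-fold diluted cDNA with gene-specific primers. Cycling: 50 °C 2 min, 95 °C 10 min, then 40 cycles of 95 °C 15 s and 60 °C 1 min. Mean CT normalized to β-actin.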

[7] = target: Aryl hydrocarbon receptor nuclear translocator (Homo sapiens) (UniProt P27540); experiment: Inhibition of HIF1beta in HEK293T cells under hypoxic condition at 1 uM after 24 hrs by Western blot analysis; format: cell-based; settings: HEK-293T; procedure, shortened: as §1
Chain of Aryl hydrocarbon receptor nuclear translocator (Homo sapiens) (P27540 whole entry): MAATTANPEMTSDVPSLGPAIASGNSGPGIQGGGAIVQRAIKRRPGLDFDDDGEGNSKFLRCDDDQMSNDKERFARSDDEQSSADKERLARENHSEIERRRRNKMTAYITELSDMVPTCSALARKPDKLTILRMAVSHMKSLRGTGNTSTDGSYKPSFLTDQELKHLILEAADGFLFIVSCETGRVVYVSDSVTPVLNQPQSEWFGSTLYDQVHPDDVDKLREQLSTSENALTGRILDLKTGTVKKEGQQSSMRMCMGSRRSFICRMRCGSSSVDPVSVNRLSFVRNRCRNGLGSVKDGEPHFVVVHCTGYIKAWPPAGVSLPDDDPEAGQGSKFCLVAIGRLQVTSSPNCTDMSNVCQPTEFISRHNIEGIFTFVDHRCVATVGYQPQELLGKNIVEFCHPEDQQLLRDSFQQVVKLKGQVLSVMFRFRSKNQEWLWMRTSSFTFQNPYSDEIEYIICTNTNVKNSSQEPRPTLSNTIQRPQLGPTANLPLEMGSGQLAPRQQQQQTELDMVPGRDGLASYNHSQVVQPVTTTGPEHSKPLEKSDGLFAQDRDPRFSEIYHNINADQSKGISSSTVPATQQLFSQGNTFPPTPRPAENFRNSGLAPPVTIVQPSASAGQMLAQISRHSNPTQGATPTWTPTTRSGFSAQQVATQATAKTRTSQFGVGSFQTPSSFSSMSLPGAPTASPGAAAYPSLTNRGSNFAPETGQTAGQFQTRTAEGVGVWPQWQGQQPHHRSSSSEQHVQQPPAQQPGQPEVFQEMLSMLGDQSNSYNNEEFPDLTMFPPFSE

Row | SMILES | inhibition [1] [%] | IC50 [2] [µM] | viability at 24 h, 10 µM [3] [%] | inhibition [4] | inhibition [5] | inhibition [6] | inhibition [7]
1 | COc1ccc(CCOc2ccc([C@H]3O[C@H](c4ccc(OCCc5ccc(OC)c(OC)c5)c(OC)c4)[C@H](C)[C@H]3C)cc2OC)cc1OC | 64 | 1.44 | > 80 | – | – | – | –
2 | COc1ccc([C@@H](O)[C@@H](C)Oc2ccc([C@H]3O[C@H](c4ccc(OC)c(OC)c4)[C@H](C)[C@H]3C)cc2OC)cc1OC | 113 | 0.32 | > 80 | Active | Active | Active | inactive
3 | COc1ccc(C(=O)[C@@H](C)Oc2ccc([C@H]3O[C@H](c4ccc(O[C@H](C)C(=O)c5ccc(OC)c(OC)c5)c(OC)c4)[C@H](C)[C@H]3C)cc2OC)cc1OC | 114 | 0.91 | > 80 | – | – | – | –
4 | COc1cc([C@H]2O[C@H](c3ccc(O[C@H](C)[C@H](O)c4ccccc4)c(OC)c3)[C@H](C)[C@H]2C)ccc1O[C@H](C)[C@H](O)c1ccccc1 | 79 | 0.59 | > 80 | – | – | – | –
5 | COc1ccc(C(=O)COc2ccc([C@H]3O[C@H](c4ccc(OCC(=O)c5ccc(OC)c(OC)c5)c(OC)c4)[C@H](C)[C@H]3C)cc2OC)cc1OC | 93 | 0.35 | > 80 | Active | Active | Active | inactive
6 | COc1ccc([C@@H](O)COc2ccc([C@H]3O[C@H](c4ccc(OC[C@H](O)c5ccc(OC)c(OC)c5)c(OC)c4)[C@H](C)[C@H]3C)cc2OC)cc1OC | 94 | 0.38 | > 80 | – | – | – | –
7 | COc1ccc(C(=O)[C@@H](C)Oc2ccc([C@H]3O[C@H](c4ccc(OC)c(OC)c4)[C@H](C)[C@H]3C)cc2OC)cc1OC | 82 | 3.7 | > 80 | – | – | – | –
8 | COc1cc([C@H]2O[C@H](c3ccc(O[C@H](C)C(=O)c4ccccc4)c(OC)c3)[C@H](C)[C@H]2C)ccc1O[C@H](C)C(=O)c1ccccc1 | 101 | 0.69 | > 80 | Active | Active | Active | inactive
9 | COc1ccc([C@H](COc2ccc([C@H]3O[C@H](c4ccc(OC[C@H](OC)c5ccc(OC)c(OC)c5)c(OC)c4)[C@H](C)[C@H]3C)cc2OC)OC)cc1OC | 87 | 1.93 | > 80 | – | – | – | –
10 | COc1ccc(C(=O)COc2cc(C(=O)[C@@H](C)Oc3ccc([C@H]4O[C@H](c5ccc(O[C@H](C)C(=O)c6ccc(OC)c(OCC(=O)c7ccc(OC)c(OC)c7)c6)c(OC)c5)[C@H](C)[C@H]4C)cc3OC)ccc2OC)cc1OC | 36 | – | > 80 | – | – | – | –
11 | COc1ccc(C(=O)[C@@H](C)Oc2ccc([C@H]3O[C@H](c4ccc(O[C@H](C)C(=O)c5ccc(OC)c(O)c5)c(OC)c4)[C@H](C)[C@H]3C)cc2OC)cc1O | 78 | 2.11 | > 80 | – | – | – | –
12 | COc1ccc([C@@H](OC)[C@@H](C)Oc2ccc([C@H]3O[C@H](c4ccc(O[C@H](C)[C@H](OC)c5ccc(OC)c(OC)c5)c(OC)c4)[C@H](C)[C@H]3C)cc2OC)cc1OC | 102 | 0.43 | > 80 | – | – | – | –
